# Measurements published in ChEMBL document CHEMBL1938298, “Synthesis and characterization of [¹²⁵I]2-iodo N-[(S)-{(S)-1-methylpiperidin-2-yl}(phenyl)methyl]3-trifluoromethyl-benzamide as novel imaging probe for glycine transporter 1” (Bioorg Med Chem, 2011).
# Activity calls are given as the source filed them. The rule behind the calls is not given here.
# Tests used:
# [1] = biological target: T1, Sodium- and chloride-dependent glycine transporter 1 (Rattus norvegicus) (UniProt P28572); assay: Binding affinity to GlyT1 in rat brain corpus callosum at 0.03 to 0.04 nM preincubated for 20 mins in binding buffer before compound addition measured after 30 mins by autoradiography in presence of 0.01 mM GlyT2 inhibitor ORG25543 relative to control; format: tissue-based; conditions: tested as the 125I-labelled form
# T1 sequence (whole entry): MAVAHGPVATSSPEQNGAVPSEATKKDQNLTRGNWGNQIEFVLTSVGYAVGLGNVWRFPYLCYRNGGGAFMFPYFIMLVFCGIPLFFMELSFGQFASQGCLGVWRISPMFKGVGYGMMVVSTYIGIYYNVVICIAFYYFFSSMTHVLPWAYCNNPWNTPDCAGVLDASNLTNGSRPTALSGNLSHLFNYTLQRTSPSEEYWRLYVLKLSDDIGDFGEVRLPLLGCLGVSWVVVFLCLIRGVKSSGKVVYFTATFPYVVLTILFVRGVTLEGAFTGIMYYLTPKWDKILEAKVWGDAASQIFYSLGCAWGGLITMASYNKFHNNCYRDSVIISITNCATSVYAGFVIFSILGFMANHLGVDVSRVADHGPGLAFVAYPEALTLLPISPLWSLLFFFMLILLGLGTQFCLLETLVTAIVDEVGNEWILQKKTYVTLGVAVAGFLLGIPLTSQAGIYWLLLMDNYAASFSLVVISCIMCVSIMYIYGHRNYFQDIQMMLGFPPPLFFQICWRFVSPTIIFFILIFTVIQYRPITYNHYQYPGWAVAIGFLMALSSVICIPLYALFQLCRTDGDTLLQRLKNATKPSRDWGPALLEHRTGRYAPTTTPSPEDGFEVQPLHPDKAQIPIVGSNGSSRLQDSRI
# In short: (§1)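 Rat brain sagittal sections (20 µm) preincubated 20 min at 25 °C in Tris-HCl buffer pH 7.5 (NaCl, KCl, MgCl2, CaCl2), then 30 min at 25 °C with [125I] tracer (100 kBq, 0.03–0.04 nM) plus competitor (10 µM; glycine 1 or 10 mM). Cold washes, imaging plate 3 days, ROI PSL minus background per mm². % control from ≥triplicate slices, three rats.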
# [2] = biological target: T1, Sodium- and chloride-dependent glycine transporter 1 (Rattus norvegicus); assay: Binding affinity to GlyT1 in rat brain hippocampus at 0.03 to 0.04 nM preincubated for 20 mins in binding buffer before compound addition measured after 30 mins by autoradiography in presence of 0.01 mM GlyT1 inhibitor ALX5407 relative to control; format: tissue-based; conditions: tested as the 125I-labelled form; in short: as §1
# [3] = biological target: T1, Sodium- and chloride-dependent glycine transporter 1 (Rattus norvegicus); assay: Binding affinity to GlyT1 in rat brain striatum at 0.03 to 0.04 nM preincubated for 20 mins in binding buffer before compound addition measured after 30 mins by autoradiography in presence of 10 mM GlyT1 substrate glycine relative to control; format: tissue-based; conditions: tested as the 125I-labelled form
# [4] = test system: Mus musculus; assay: In vivo binding affinity to GlyT1 in ddY mouse brain medullary region at 200 kBq, iv after 60 mins by autoradiography relative to control; format: functional, organism-based; conditions: Medulla of organ, tested as the 125I-labelled form
# In short: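 Male ddY mice were injected iv with [125I]5 (200 kBq) and killed 60 min post-injection. For blocking, unlabeled blocker (2 mg/kg) was given iv 15 min before the tracer. Frozen brain sagittal sections (20 μm) were exposed to an imaging plate for 7 days. Regional radioactivity was read as PSL/mm² (n = 5) and compared with control by Kruskal–Wallis with Dunn's post-test.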
# [5] = test system: Mus musculus; assay: In vivo binding affinity to GlyT1 in ddY mouse brain hippocampus at 33.3 kBq, iv after 60 mins in presence of nonradioactive compound 2 mg/kg, iv administered 15 mins prior to compound administration relative to control; format: functional, organism-based; set-up: dose 2 mg/kg; conditions: tested as the 125I-labelled form
# In short: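 Male ddY mice (6 W, 30–35 g) were given [125I]5 (ca. 33.3 kBq, 0.1 mL) iv via tail vein. Blocker (2 mg/kg in 30% DMSO/saline) was given iv 15 min before the tracer. Mice were killed 30 or 60 min after injection and the brain regions were dissected and weighed. Gamma counting gave % dose/g, compared with control; n = 5–6.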
# [6] = biological target: T1, Sodium- and chloride-dependent glycine transporter 1 (Rattus norvegicus); assay: Binding affinity to GlyT1 in rat brain midbrain at 0.03 to 0.04 nM preincubated for 20 mins in binding buffer before compound addition measured after 30 mins by autoradiography in presence of 0.01 mM GlyT1 inhibitor ALX5407 relative to control; format: tissue-based; conditions: tested as the 125I-labelled form; in short: as §1
# [7] = test system: Mus musculus; assay: In vivo binding affinity to GlyT1 in ddY mouse brain striatum at 33.3 kBq, iv after 60 mins in presence of nonradioactive compound 2 mg/kg, iv administered 15 mins prior to compound administration relative to control; format: functional, organism-based; set-up: dose 2 mg/kg; conditions: tested as the 125I-labelled form
# [8] = biological target: T1, Sodium- and chloride-dependent glycine transporter 1 (Rattus norvegicus); assay: Binding affinity to GlyT1 in rat brain medullary region at 0.03 to 0.04 nM preincubated for 20 mins in binding buffer before compound addition measured after 30 mins by autoradiography in presence of 10 mM GlyT1 substrate glycine relative to control; format: tissue-based; conditions: tested as the 125I-labelled form; in short: as §1
# [9] = biological target: T1, Sodium- and chloride-dependent glycine transporter 1 (Rattus norvegicus); assay: Binding affinity to GlyT1 in rat brain cerebral cortex at 0.03 to 0.04 nM preincubated for 20 mins in binding buffer before compound addition measured after 30 mins by autoradiography in presence of 10 mM GlyT1 substrate glycine relative to control; format: tissue-based; conditions: tested as the 125I-labelled form; in short: as §1
# [10] = biological target: T1, Sodium- and chloride-dependent glycine transporter 1 (Rattus norvegicus); assay: Binding affinity to GlyT1 in rat brain cerebellum at 0.03 to 0.04 nM preincubated for 20 mins in binding buffer before compound addition measured after 30 mins by autoradiography in presence of 0.01 mM NMDA receptor glycine site antagonist L-701,324 relative to control; format: tissue-based; conditions: tested as the 125I-labelled form; in short: as §1
# [11] = test system: Mus musculus; assay: In vivo binding affinity to GlyT1 in ddY mouse brain hippocampus at 200 kBq, iv after 60 mins by autoradiography relative to control; format: functional, organism-based; conditions: tested as the 125I-labelled form
# In short: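 Ex vivo autoradiography in mice given 200 kBq [125I]tracer i.v. and killed at 60 min. Brains were removed, frozen on dry ice and cut into 20 µm sagittal cryosections, which were exposed to an imaging plate for 7 days. Regional signal was quantified as PSL/mm² (n = 5) and compared to control by Kruskal–Wallis with Dunn's post-test.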
# [12] = test system: Mus musculus; assay: In vivo binding affinity to GlyT1 in ddY mouse brain striatum at 33.3 kBq, iv after 30 mins in presence of N-Me-SSR504734 2 mg/kg, iv administered 15 mins prior to compound administration relative to control; format: functional, organism-based; set-up: dose 2 mg/kg; conditions: tested as the 125I-labelled form
# [13] = test system: Mus musculus; assay: In vivo binding affinity to GlyT1 in ddY mouse brain thalamus at 33.3 kBq, iv after 30 mins in presence of SSR504734 2 mg/kg, iv administered 15 mins prior to compound administration relative to control; format: functional, organism-based; set-up: dose 2 mg/kg; conditions: tested as the 125I-labelled form
# [14] = biological target: T1, Sodium- and chloride-dependent glycine transporter 1 (Rattus norvegicus); assay: Binding affinity to GlyT1 in rat brain cerebral cortex at 0.03 to 0.04 nM preincubated for 20 mins in binding buffer before compound addition measured after 30 mins by autoradiography in presence of 0.01 mM GlyT1 inhibitor ALX5407 relative to control; format: tissue-based; conditions: tested as the 125I-labelled form; in short: as §1
# [15] = Metabolic stability in ddY mouse brain assessed as compound remaining at 185 kBq after 60 mins by radio-TLC; format: ADME, tissue-based; conditions: read-out: Stability
# [16] = test system: Liver; assay: Drug uptake in ddY mouse liver at 11.1 kBq, iv after 15 min by gamma counting; format: ADME, organism-based; conditions: in vivo
# In short: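 Male ddY mice (6 weeks, 30–35 g) were given about 11.1 kBq of [125I]tracer in 0.1 mL i.v. via the tail vein. At each time point the animals were killed and organs dissected, weighed and gamma-counted. Uptake is expressed as % injected dose per gram of tissue, mean ± SD, n = 5–6.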
Structure (SMILES),Activity [1],Activity [2],Activity [3],Activity [4],Activity [5],Activity [6],Activity [7],Activity [8],Activity [9],Activity [10],Activity [11],Activity [12],Activity [13],Activity [14],remaining at 1 h [15],Drug uptake [16]
CN1CCCC[C@H]1[C@@H](NC(=O)c1cccc(C(F)(F)F)c1I)c1ccccc1,98.2%,63.2%,47.6%,Active,Active,36.2%,Active,61.2%,43.7%,87.1%,inactive,Active,inactive,57.6%,–,–
CN1CCCC[C@H]1[C@@H](NC(=O)c1cccc(C(F)(F)F)c1[125I])c1ccccc1,–,–,–,–,–,–,–,–,–,–,–,–,–,–,89%,11.51 % ID/g
